Results from different studies.
Compare with care: the assays were run in different laboratories.
Target: Histamine H1 receptor (HRH1, Homo sapiens, UniProt P35367)

SMILES | effect on | technique | concentration | endpoint | value
N#Cc1cc(Cn2c(N3CCCC3)nc3ccccc32)ccc1F | ligand displacement |  | 10 µM | inhibition | 73%
CN1CCC(C2c3ccccc3C=Cc3ccccc32)CC1 | binding |  |  | koff | 0.00035 s⁻¹
Oc1cccc(Nc2nc(-c3ccc(F)cc3F)cs2)c1 | cell-free assay |  | 10 µM | inhibition | -19.9%
CN(C)CCOC1c2ccccc2C=Cc2ccccc21 | binding |  |  | kon | 833000 M⁻¹ s⁻¹
C[C@H](NC(=O)Nc1cc2[nH]ncc2c(CO)n1)c1ccccn1 | cell-free assay |  | 10 µM | inhibition | 4.18%
COc1ccc(-n2nc(OCCCN3CCCCC3)ccc2=O)cc1 | ligand displacement |  | 1 µM | inhibition | 16.7%
O=C(c1ccc(F)cc1)N(Cc1ccccc1)C1CCCCC1 | cell-free assay |  | 10 µM | inhibition | 23%
CCN(CC)c1ccc(C2Nc3ccc(C(=O)c4ccccc4)cc3NC3=C2C(=O)CC(C)(C)C3)cc1 (centres unmarked) | ligand displacement | radioligand | 10 µM | inhibition | 40%
CC(C)(C)OC(=O)N1CCCC1CNC1CCC(c2cc(F)ccc2F)(S(=O)(=O)c2ccc(Cl)cc2)CC1 (centres unmarked) | cell-free assay |  | 10 µM | inhibition | 25.6%
Ic1cccc2cnccc12 | ligand displacement | radioligand | 10 µM | inhibition | 0%
CN1CCN(C2c3ccccc3CCc3ccccc32)CC1 | binding |  |  | koff | 0.002 s⁻¹
CCCNc1nc2ccccc2n1Cc1ccc(Cl)cc1 | ligand displacement |  | 10 µM | inhibition | 97.8%
CN(C)CCOC1c2ccccc2CCc2ccccc21 | binding |  |  | kon | 1.1e+06 M⁻¹ s⁻¹
CN1CCN(CCCOc2ccc(=O)n(-c3ccc(Cl)c(Cl)c3)n2)CC1 | ligand displacement |  | 1 µM | inhibition | 40.7%
CN1CCC(=C2c3ccccc3CCc3cccnc32)CC1 | binding |  |  | koff | 0.000147 s⁻¹
O=C1N=C(N2CCCCN2)S/C1=C\c1ccc(F)cc1O | ligand displacement | radioligand | 10 µM | inhibition | < 10%
CCN(Cc1ccccc1C(F)(F)F)C(=O)C1CCN(S(=O)(=O)c2ccc3[nH]ncc3c2)CC1 | ligand displacement | radioligand | 10 µM | inhibition | 26%
